# Assay results pooled from the literature.
# Each line is one published result; the experiments were not run side by side.
# Observed: cell growth or viability
Compound,cell line,technique,time,IC50 [µM]
Cc1c(C)c2c(c(C)c1O)CCC(C)(COc1ccc(CC3SC(=O)NC3=O)cc1)O2 (centres unmarked),THLE-2,MTT,,16.3
O=P1(C2CCCCC2)CCCCC1,SW480,MTT,72 h,5.1
COc1ccc(Nc2ncnc3c2ncn3Cc2ccc(C(=O)Nc3ccccc3N)cc2)cc1,MM1.S,MTT,72 h,15.8
O=C(NO)Nc1nc2c(Cl)cc(Cl)cc2c(=O)n1-c1ccc(Cl)cc1,SW480,MTT,48 h,> 200
COc1cccc2c1C(=O)c1c(O)c3c(c(O)c1C2=O)C[C@@](O)(C(=O)CO)C[C@@H]3O[C@H]1C[C@H](N)[C@H](O)[C@H](C)O1,HGC-27,,96 h,0.166
COc1ccc(Nc2ncnc3c2ncn3Cc2ccc(C(=O)NO)cc2)cc1,MM1.S,MTT,72 h,2.04
CN(C)C(=O)Nc1nc2c(Cl)cc(Cl)cc2c(=O)n1-c1ccccc1,SW480,MTT,48 h,> 200
C=C1CC[C@@H]2[C@](C)(CO)[C@H](O)CC[C@@]2(C)[C@@H]1C/C=C1/C(=O)OC[C@H]1O,SW480,MTT,24 h,5.08
NNc1nc2ccc(Br)cc2c(=O)n1-c1ccc(F)cc1,SW480,MTT,48 h,14.7
CS(=O)(=O)CCNCc1ccc(-c2ccc3ncnc(Nc4ccc(OCc5cccc(F)c5)c(Cl)c4)c3c2)o1,NCI-N87,ATP luminescence,,0.0572
C#Cc1cccc(Nc2ncnc3cc(OCCOC)c(OCCOC)cc23)c1,SW480,MTT,48 h,11.2
CC1=CC(=O)C(C(C)C)=CC1=O,FR2,SRB,48 h,< 100
COc1cccc2c1C(=O)c1c(O)c3c(c(O)c1C2=O)C[C@@](O)(C(=O)CO)C[C@@H]3O[C@H]1C[C@H](N)[C@H](O)[C@H](C)O1,SW480,MTT,72 h,0.75
O=C(NO)c1ccc(Cn2cnc3c(Nc4ccc(Cl)cc4)ncnc32)cc1,MM1.S,MTT,72 h,2.64
Cc1nc(Nc2ncc(C(=O)Nc3c(C)cccc3Cl)s2)cc(N2CC[C@H](O)C2)n1,Toledo,ATP luminescence,72 h,> 10
COc1c(Cl)cccc1Nc1c(-c2ccncc2OC[C@@H]2COCCO2)[nH]c2c1C(=O)NCC2,NCI-N87,ATP luminescence,,0.0127
Cc1ccc(NNc2nc3c(Cl)cc(Cl)cc3c(=O)n2-c2ccccc2)cc1,SW480,MTT,48 h,132
Nc1ccccc1NC(=O)c1ccc(Cn2cnc3c(Nc4ccc(Br)cc4F)ncnc32)cc1,MM1.S,MTT,72 h,1.47
O=C(NO)Nc1nc2c(Cl)cc(Cl)cc2c(=O)n1-c1ccccc1,SW480,MTT,48 h,> 200
COc1cccc2c1C(=O)c1c(O)c3c(c(O)c1C2=O)C[C@@](O)(C(=O)CO)C[C@@H]3O[C@H]1C[C@H](N)[C@H](O)[C@H](C)O1,SW480,MTT,24 h,0.79
CC1(P2(=O)CCCCC2)CCCCC1,SW480,MTT,72 h,> 100
O=c1c2cc(Cl)cc(Cl)c2nc(NNc2cccc(Cl)c2)n1-c1ccccc1,SW480,MTT,48 h,> 200
Cc1cc2c(C(N)=O)cccc2n1-c1nc2c(c(NCc3ccccc3)n1)CCCN2,MM1.S,,72 h,0.7
